IC50 and inhibition data for 15 molecules are collected here from ChEMBL document CHEMBL1772940, “Design and synthesis of potent and selective aldose reductase inhibitors based on pyridylthiadiazine scaffold” (Eur J Med Chem, 2011).

The IC50 is the concentration that inhibits the measured activity by half. Higher therefore signals lower potency. One may read the inhibition as the change of the read-out against control, counted positive when it falls.

The target of assay [1] is Aldo-keto reductase family 1 member B1 (Rattus norvegicus, UniProt P07943). Description: Inhibition of Wistar rat lens aldose reductase 2 by spectrophotometric analysis. In short, it runs like this:
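Partially purified lens enzyme (homogenized in cold water, centrifuged 30 min at 0–4 °C, ammonium sulfate 40/50/75% cuts). Mix without DL-glyceraldehyde was preincubated 10 min at 32 °C; the NADPH drop was read at 340 nm at 32 °C in pH 6.2 phosphate, with the substrate-free rate subtracted. At least four concentrations (10^-4–10^-8 M), triplicate; IC50 from log concentration-response regression.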

The subject of assay [2] is Aldehyde reductase AKR1A1 (Rattus norvegicus). Description: Inhibition of Wistar rat kidney aldehyde reductase at 50 uM by spectrophotometric analysis.

Regarding `Cc1cnc2c(c1)S(=O)(=O)N(Cc1cc(F)c(F)cc1F)CN2CC(=O)O`, in assay [1], the IC50 was determined as 0.084 µM. The molecule also registered an inhibition in assay [2] of 35.4%.
As for `COc1ccc(CN2CN(CC(=O)O)c3ncc(C)cc3S2(=O)=O)cc1`, the IC50 in assay [1] was 6.27 µM. Moreover, the inhibition in assay [2] was found to be 17.7%.
The molecule `O=C(O)CN1CN(Cc2ccc(C(F)(F)F)cc2)S(=O)(=O)c2cc(Br)cnc21` gave an IC50 in assay [1] of 0.965 µM. Besides, the inhibition in assay [2] worked out at 43.3%.
Molecule `O=C(O)CN1CN(Cc2ccc(Br)cc2F)S(=O)(=O)c2cc(Br)cnc21` had an IC50 in assay [1] of 0.069 µM. The inhibition in assay [2] was 44.9%.
On the same counts, the results for `O=C(O)CN1CN(Cc2cccc([N+](=O)[O-])c2)S(=O)(=O)c2cc(Cl)cnc21` are 0.093 µM and 40.2%.
On the same counts, the results for `Cc1cnc2c(c1)S(=O)(=O)N(Cc1ccc(C(F)(F)F)cc1)CN2CC(=O)O` are 1 µM and 20.5%.
On the same counts, the results for `O=C(O)CN1CN(Cc2cc(F)c(F)cc2F)S(=O)(=O)c2cc(Br)cnc21` are 0.066 µM and 44.2%.
`COc1ccc(CN2CN(CC(=O)O)c3ncc(Cl)cc3S2(=O)=O)cc1`: the IC50 in assay [1] came out at 6.54 µM. This molecule registered an inhibition in assay [2] of 32.3%.
Turning to `Cc1cnc2c(c1)S(=O)(=O)N(Cc1cccc([N+](=O)[O-])c1)CN2CC(=O)O`, the IC50 in assay [1] is 0.143 µM. The molecule further had an inhibition in assay [2] of 23.2%.
As to `COc1ccc(CN2CN(CC(=O)O)c3ncc(Br)cc3S2(=O)=O)cc1`, the IC50 in assay [1] came out at 11.3 µM. The molecule further displayed an inhibition in assay [2] of 27.9%.
In assay [1], `Cc1cnc2c(c1)S(=O)(=O)N(Cc1ccc(Br)cc1F)CN2CC(=O)O` showed an IC50 of 0.127 µM. Moreover, the inhibition in assay [2] turned out to be 24.6%.
On the same counts, the results for `O=C(O)CN1CN(Cc2cc(F)c(F)cc2F)S(=O)(=O)c2cc(Cl)cnc21` are 0.038 µM and 36.5%.
On the same counts, the results for `O=C(O)CN1CN(Cc2ccc(C(F)(F)F)cc2)S(=O)(=O)c2cc(Cl)cnc21` are 1.01 µM and 42.3%.
On the same counts, the results for `O=C(O)CN1CN(Cc2cccc([N+](=O)[O-])c2)S(=O)(=O)c2cc(Br)cnc21` are 0.098 µM and 31.5%.
For the molecule `O=C(O)CN1CN(Cc2ccc(Br)cc2F)S(=O)(=O)c2cc(Cl)cnc21`, the IC50 in assay [1] is 0.044 µM. The same molecule came in with an inhibition in assay [2] of 36.6%.
